Compound activity from PubChem BioAssay.
PMI act satM6P: human PMI activators, high substrate, primary screen, biochemical, fluorescence intensity, near-saturating mannose 6-phosphate; coupled PMI enzyme assay, resazurin fluorescence, 20 min; active compounds read high; 1 = untreated enzyme, 0 = substrate-free blank; activation factor at 20 µM; 0.34% of 190,000 active; AID 1216, 2008;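 active = activation factor of 2 or more at 20 µM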
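Material: human phosphomannose isomerase with PGI, G6PDH, diaphorase coupling enzymes. Quantity: 15 ng/mL PMI. Medium: HEPES pH 7.4 buffer with MgCl2 and Tween-20. Reagent: Near-saturating mannose-6-phosphate, 1.0 mM. Compound: 20 µM single dose. Times: enzyme reaction with compound 20 min at room temperature. Detection: resorufin fluorescence at Ex 544/Em 590 nm.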
PMI activator: activators of human PMI, primary screen, biochemical, fluorescence intensity, near-Km mannose 6-phosphate; purified human PMI, coupled resazurin fluorescence, 20 min; active compounds read high; 1 = vehicle control, 0 substrate-free wells; activation factor at 20 µM; Mannose-6-phosphate isomerase (Homo sapiens), P34949; AID 1214, 2008; 0.005% of 190,000 active;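 active = activation factor of 2 or more at 20 µM, relative to plate controls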
KCC2 mod: KCC2 cotransporter modulators, thallium flux, primary screen, cell-based, HEK293 KCC2, FluoZin-2 fluorescence, MLSMR; KCC2 cells, thallium flux FluoZin-2 fluorescence; Solute carrier family 12 member 5 (Homo sapiens), Q9H2X9; B-score of Tl+ flux slope (higher = more flux/activation; lower = inhibition) at 10 µM; 2.2% of 190,000 active; AID 1456, 2008;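 active = thallium flux slope and its plate-corrected score both differing from the plate sample mean at a set confidence after two filtering rounds, in either direction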;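 note: slope of fluorescence scaled to starting intensity during 10 to 20 s after thallium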
ROMK mod: ROMK potassium channel modulators, primary screen, cell-based, thallium flux, MLSMR library | ATP-sensitive inward rectifier potassium channel 1 (Homo sapiens), P48048 | Tet-inducible ROMK, thallium flux fluorescence; actives lie on both sides | B-score at 10 µM | 2% of 130,000 active | AID 1918, 2009;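 active = signal ratio slope over the read window, or its plate-corrected B-score, at least 3 SD from the plate mean, either direction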;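 note: B-score of the F/F0 ratio slope over 7 to 12 s after thallium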
ABCB1 block: ABCB1 efflux pump inhibitors, primary screen, cell-based, multiplex, flow cytometry, ABCG2 counter-screen; inhibition, % at 6.6 µM; 0.067% of 190,000 active; CCRF-Adr cells, JC-1 efflux; ATP-dependent translocase ABCB1 (Homo sapiens), P08183; AID 1326, 2008; in the data active = inhibition above about 40%;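 note: 0% = vehicle and 100% = reference inhibitor; higher value means more JC-1 retained so stronger ABCB1 efflux block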
Target sequence (P08183 whole entry, looked up): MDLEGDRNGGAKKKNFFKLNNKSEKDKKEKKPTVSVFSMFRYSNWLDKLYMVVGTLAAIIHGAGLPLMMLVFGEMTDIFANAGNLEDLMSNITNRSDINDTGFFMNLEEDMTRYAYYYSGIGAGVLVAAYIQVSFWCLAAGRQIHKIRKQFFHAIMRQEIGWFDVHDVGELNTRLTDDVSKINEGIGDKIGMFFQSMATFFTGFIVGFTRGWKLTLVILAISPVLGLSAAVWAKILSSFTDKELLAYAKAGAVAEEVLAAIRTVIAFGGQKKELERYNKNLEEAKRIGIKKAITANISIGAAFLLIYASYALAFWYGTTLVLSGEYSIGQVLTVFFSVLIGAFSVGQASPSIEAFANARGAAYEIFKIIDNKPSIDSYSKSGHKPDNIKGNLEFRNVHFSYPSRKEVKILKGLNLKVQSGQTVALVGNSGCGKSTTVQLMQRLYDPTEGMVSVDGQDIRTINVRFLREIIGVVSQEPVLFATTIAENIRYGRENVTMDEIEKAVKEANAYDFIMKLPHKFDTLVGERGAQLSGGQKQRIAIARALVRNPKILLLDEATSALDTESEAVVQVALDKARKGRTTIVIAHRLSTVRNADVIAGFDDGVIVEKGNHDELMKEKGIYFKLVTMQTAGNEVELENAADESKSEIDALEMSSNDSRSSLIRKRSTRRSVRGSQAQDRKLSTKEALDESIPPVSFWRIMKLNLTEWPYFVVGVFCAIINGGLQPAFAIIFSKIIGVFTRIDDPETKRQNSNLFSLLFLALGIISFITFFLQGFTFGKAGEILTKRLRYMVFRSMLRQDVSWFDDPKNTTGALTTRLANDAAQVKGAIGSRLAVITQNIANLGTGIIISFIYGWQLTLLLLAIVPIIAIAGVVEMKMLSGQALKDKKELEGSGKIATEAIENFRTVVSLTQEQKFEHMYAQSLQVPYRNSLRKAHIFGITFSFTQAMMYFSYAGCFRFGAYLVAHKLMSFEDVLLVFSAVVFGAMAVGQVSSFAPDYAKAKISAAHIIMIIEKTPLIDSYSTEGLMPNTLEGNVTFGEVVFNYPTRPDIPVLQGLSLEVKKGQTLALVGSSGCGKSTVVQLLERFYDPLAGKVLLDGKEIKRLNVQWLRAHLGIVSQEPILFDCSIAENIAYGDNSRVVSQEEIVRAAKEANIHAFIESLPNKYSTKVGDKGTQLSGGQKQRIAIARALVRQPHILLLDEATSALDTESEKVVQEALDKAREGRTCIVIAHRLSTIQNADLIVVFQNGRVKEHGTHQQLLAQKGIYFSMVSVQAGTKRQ
ABCG2 inh: ABCG2 efflux pump inhibitors, primary screen, multiplex with ABCB1, IgMXP3 cells, flow cytometry | 0.1% of 190,000 active | JC-1 efflux | AID 1325, 2008 | inhibition, % at 6.6 µM | Broad substrate specificity ATP-binding cassette transporter ABCG2 (Homo sapiens), Q9UNQ0;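 active = inhibition above 80%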;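 note: 0% = DMSO and 100% = nicardipine control wells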
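Assay system – ABCG2 IgMXP3 and barcoded ABCB1 CCRF-Adr cell mix · Input – 3 million cells/mL in well · Reagent – JC-1 fluorescent substrate · Compound – single test compound dose, 6.6 µM final · Timing – 10 min exposure at 25 °C with rotation, no wash · Detection – flow cytometry of retained JC-1 fluorescence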
KCC2 secondary: KCC2 modulators in sodium-free buffer, confirmation, cell-based, HEK293 KCC2, thallium flux, secondary assay; 15% of 3,700 active; shares compounds with KCC2 mod; normalised thallium flux (F/F0 slope) at 10 µM; FluoZin2 fluorescence; active compounds read high;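 active = thallium flux slope above the same plate's solvent-only control mean plus 3 SD; inconclusive = the two replicate wells disagree; inactive = no significant difference from solvent-only control wells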
KCC2 bumet counter: thallium flux persisting under bumetanide in KCC2 cells, confirmation, counter-screen for KCC2 modulator project, cell-based, HEK293 KCC2, FluoZin2, secondary assay 3 | shares compounds with KCC2 mod | normalized thallium flux at 10 µM | HEK293-KCC2 + bumetanide/ouabain; active compounds read high | 49% of 3,700 active;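 active = thallium entry rate above the same plate's blocked-transporter control wells by more than 3 SD; inconclusive = the two repeat wells disagree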;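 note: raw slope of fluorescence over initial fluorescence between 10 and 20 s after thallium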
KCC2 secondary2: KCC2 modulators without ouabain present, confirmation, cell-based, HEK293 KCC2, thallium flux, FluoZin2, secondary assay 2; shares compounds with KCC2 mod; thallium flux FluoZin2 fluorescence; actives lie on both sides; F/F0 rise rate, 10–20 s post-thallium; normalized thallium flux at 10 µM; 23% of 3,700 active; AID 1715, 2009;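 active = thallium flux slope more than 3 SD above or below the plate's solvent-only control mean, mostly below; inconclusive = the two repeat wells disagreed; inactive = no significant shift from solvent-only controls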;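 note: raw slope with 0.1% DMSO as baseline and bumetanide as block control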
HEK counter1: thallium flux modulation in parental HEK cells, confirmation, counter-screen for KCC2 modulator project, cell-based, counterscreen 1; shares compounds with KCC2 mod; 46% of 3,700 active; HEK293 parental cells, thallium flux FluoZin2, ouabain; baseline-ratio fluorescence slope, 10–20 s after thallium; thallium flux rate (normalised fluorescence) at 10 µM;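 active = thallium flux rate significantly above the same plate's solvent-only control wells, beyond their mean plus 3 SD; inconclusive = the two replicate wells gave conflicting results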
KCC2 ouabain: KCC2 inhibitors and activators, ouabain retest, confirmation, HEK-KCC2 cells | shares compounds with KCC2 mod | HEK293-KCC2, thallium flux FluoZin2 fluorescence; bidirectional: low = inhibitor, high = activator | raw Tl+ flux slope (below DMSO = inhibition, above = activation) at 10 µM | 48% of 3,700 active;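 active = thallium flux slope beyond 3 SD from same-plate DMSO control mean in most replicates, usually higher, sometimes lower; inconclusive = repeat tests gave conflicting results; inactive = no significant difference from controls in most replicates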;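 note: slope of initial-normalized fluorescence between seconds 10 and 20 after thallium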
HEK293 Tl flux2: native HEK Tl+ uptake effects, second counter-screen – HEK cells, counterscreen 2, counter-screen for KCC2 modulator project, confirmation; shares compounds with KCC2 mod; HEK293 parental, thallium flux FluoZin-2 fluorescence slope; thallium flux slope at 10 µM; 33% of 3,700 active; AID 1718, 2009;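 active = thallium flux slope above the same plate's solvent-control mean plus 3 SD in both duplicate wells; inconclusive = duplicate wells that disagreed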;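 note: run without ouabain in cells lacking the KCC2 cotransporter; slope of fluorescence scaled to its starting value between 10 and 20 s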
Active calls of the source: *; ? = inconclusive; / = no result shown. Sampled rows, rich in hits. Any-hit rate of the full collection: about 3.3%.

SMILES | PMI act satM6P | PMI activator | KCC2 mod | ROMK mod | ABCB1 block | ABCG2 inh | KCC2 secondary | KCC2 bumet counter | KCC2 secondary2 | HEK counter1 | KCC2 ouabain | HEK293 Tl flux2
CCOC(=O)CNC(=O)C(Cc1ccccc1)NC(=O)OCc1ccccc1 (configuration not stated) | 1.1 | 1.1 | -5.5* | -1 | 0 | 0 | 0.0063 | 0.0052 | 0.025* | 0.007 | ? | 0.011
c1ccc(Cn2c(SCc3nc4ccccc4s3)nnc2-c2ccco2)cc1 | 1.4 | 1.1 | -3.4* | / | 1 | 3 | 0.0063 | ? | 0.027* | 0.0053* | ? | 0.0076*
CCCCOc1cccc(C(=O)NNC(=S)NC2CCCCC2)c1 | 1.1 | 1.1 | -1.4 | / | 0 | 9 | / | / | / | / | / | /
O=C1CC(c2ccccc2)CC(O)=C1C=NCCN1CCN(Cc2ccccc2)CC1 (configuration not stated) | / | / | -0.27 | / | / | / | / | / | / | / | / | /
CC(C)Nc1oc(Cc2cccc3ccccc23)nc1C#N | 0.8 | 0.8 | -4.5* | / | 0 | 2 | 0.0068 | 0.0055 | ? | ? | 0.014* | 0.011
Cc1oc2nc(SCC(=O)NC3CCCCC3)nc(N)c2c1C | / | / | 0.087 | 0.034 | / | / | / | / | / | / | / | /
O=C(NCc1ccccc1C(F)(F)F)C1CC(c2cccc(F)c2)=NO1 (configuration not stated) | / | / | -2.7* | / | / | / | 0.0074 | 0.0046 | 0.027 | 0.0069 | 0.018 | 0.0089
CCCn1nnc(NC(=O)c2ccc3ccccc3c2)n1 | 0.9 | 1 | -0.019 | 0.97 | 10 | 10 | / | / | / | / | / | /
CC(=O)Nc1ccccc1OC(C)C(=O)NC(C)c1ccc(F)cc1 (configuration not stated) | 0.9 | 0.8 | -0.38 | 1.1 | 1 | 5 | / | / | / | / | / | /
Cc1sc2nc(C(C)C)nc(SCC(=O)N3CCN(C(=O)c4ccco4)CC3)c2c1C | 0.9 | 0.9 | / | -0.2 | 2 | 1 | 0.0066 | 0.017* | 0.029 | 0.012* | 0.019 | 0.012*
O=C(O)c1ccc(S(=O)(=O)Nc2cccc(CP(=O)(c3ccccc3)c3ccccc3)c2)cc1 | / | / | 0.19 | -1.1 | / | / | / | / | / | / | / | /
Cc1nn(-c2ccc(F)cc2)c(Cl)c1/C=C(\CC(=O)O)c1nc2ccccc2s1 | 0.9 | 0.9 | -6.8* | / | -1 | -1 | 0.0088 | 0.0067 | ? | 0.0066 | 0.013* | 0.0098
COCCCN1C(=O)CS/C1=N\S(=O)(=O)c1ccccc1 | / | / | 0.21 | / | / | / | / | / | / | / | / | /
